The test system of assay [1] is HL60/ADR. Description: Cytotoxicity against human HL60/ADR cells assessed as reduction in cell survival up to 1 uM treated for 30 mins with ROS scavenger N-acetylcysteine measured after 72 hrs by MTT assay. Format: functional, cell-based. On the technique in general: Tetrazolium dyes change colour on reduction, which living cells bring about.
For the next assay, the system named is L929. Description: Antiproliferative activity against mouse L929 cells after 72 hrs by MTT assay. The following applies: L929, 72 h. Format: functional, cell-based. The method, boiled down:
(§1)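 MTT viability after 72 h continuous exposure. Cells seeded 24 h beforehand at 2,000/well (adherent) or 10,000/well (suspension), then given 0, 0.01, 0.1, 0.5, 1.0 or 10.0 μM compound diluted from 10 mM DMSO stock into RPMI or DMEM with 10% FBS, 37°C, 5% CO2. IC50 taken as concentration killing 50% of cells versus untreated culture.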

Assay [2] in a line: Antiproliferative activity against mouse KS483 cells after 72 hrs by MTT assay. It is filed as cell-based. The following applies: KS483, 72 h. The method, boiled down: as §1
In assay [3] the test system is HL-60. Description: Cytotoxicity against human HL60 cells assessed as reduction in cell survival up to 1 uM treated for 30 mins with ROS scavenger ascorbic acid measured after 72 hrs by MTT assay. It is filed as functional, cell-based.
The test system of assay [4] is HL60/ADR. Kind of assay: Cytotoxicity against human HL60/ADR cells assessed as reduction in cell survival up to 1 uM treated for 30 mins with ROS scavenger ascorbic acid measured after 72 hrs by MTT assay. Format: functional, cell-based.
Assay [5] has as its system HL-60. Description: Induction of apoptosis in human HL60 cells assessed as decrease in Bcl-XL expression at 0.1 to 1 uM after 48 hrs by Western blot analysis. It is filed as functional, cell-based. Put shortly:
(§2)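 HL-60 cells exposed 48 h; proteins isolated, resolved by SDS/PAGE, transferred to PVDF and immunoblotted. Equal loading checked by re-probing the same membrane for beta-actin. Peroxidase-labelled secondary antibodies at 1:5,000.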

Assay [6] has as its target c-Jun N-terminal kinase, JNK (Homo sapiens) (UniProt P45983+P53779+P45984). Kind of assay: Inhibition of JNK in human HL60 cells assessed as increase in phosphorylated STAT3 expression at 0.1 to 1 uM after 48 hrs by Western blot analysis. Format: cell-based. The note with it: HL-60. The method, boiled down:
as §2
Background: In western blotting, separated proteins are transferred to a membrane and probed.

Assay [7] addresses T1, Endonuclease G, mitochondrial (Homo sapiens) (UniProt Q14249).
T1 sequence (whole entry): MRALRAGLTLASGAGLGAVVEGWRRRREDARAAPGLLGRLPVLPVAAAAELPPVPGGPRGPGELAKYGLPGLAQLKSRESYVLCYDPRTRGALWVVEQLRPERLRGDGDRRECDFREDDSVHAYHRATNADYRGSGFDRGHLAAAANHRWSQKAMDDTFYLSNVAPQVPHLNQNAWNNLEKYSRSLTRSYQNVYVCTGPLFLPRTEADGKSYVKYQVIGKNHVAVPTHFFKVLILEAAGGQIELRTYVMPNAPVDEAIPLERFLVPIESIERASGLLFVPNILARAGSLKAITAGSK
Description: Activation of endonuclease G in human HL60 cells at 0.1 to 1 uM after 48 hrs by Western blot analysis. The following applies: HL-60. It is filed as cell-based. The method, boiled down:
as §2

The subject of assay [8] is HL-60. Description: Induction of apoptosis in human HL60 cells assessed as increase in CDK1 expression at 0.1 to 1 uM after 48 hrs by Western blot analysis. Format: functional, cell-based. Put shortly: as §2

A word on the IC50: it is the concentration that inhibits the measured activity by half.

Calls of active or inactive are those of the source. The rule behind the calls is not given here. Some results are limits rather than exact numbers.

For `CC(=O)Oc1cccc(N2C(=O)/C(=C/N3N=C(c4ccccc4)CC3c3ccccc3O)SC2=S)c1` (centres undefined), the outcome with HL60/ADR [1], with HL-60 [3] and in the assay with HL60/ADR [4] was inactive. In addition, the IC50 (in the assay on L929; in [2]) was above 10 µM in each case. In addition, the outcome (with HL-60 [5]; in [7]; with HL-60 [8]) was Active. For the same molecule, the inhibition entry in assay [6] is “Active”.
